According to ChEMBL document CHEMBL1136852, “Isolation and structure elucidation of parnafungins C and D, isoxazolidinone-containing antifungal natural products” (2009):
≈ marks a conversion by molar mass, not a printed value.

Tests used:
Assay type in all cases: functional
[1] = system: Candida albicans; assay: Antifungal activity against Candida albicans MY2323
Procedure, shortened: (§1)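 Wild-type C. albicans was tested alongside two heterozygote strains, each carrying a single copy of CLP1 or YSH1, to compare mechanism of action. The read-out was MIC.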

[2] = system: Nakaseomyces glabratus; assay: Antifungal activity against Candida glabrata ATCC 90030
Procedure, shortened: (§2)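 MIC was determined in Sabouraud dextrose medium.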

[3] = system: Candida parapsilosis; assay: Antifungal activity against Candida parapsilosis 22019; settings: Lodderomyces parapsilosis; procedure, shortened: as §2
[4] = system: Clavispora lusitaniae; assay: Antifungal activity against Candida lusitaniae ATCC 34449; procedure, shortened: as §2
[5] = system: Pichia kudriavzevii; assay: Antifungal activity against Candida krusei ATCC 6258; procedure, shortened: as §2
[6] = system: Candida tropicalis; assay: Antifungal activity against Candida Candida tropicalis ATCC 750; procedure, shortened: as §2
[7] = system: Candida albicans; assay: Antifungal activity against Candida albicans MY2323 expressing single copy of CLP1 gene; procedure, shortened: as §1
[8] = system: Candida albicans; assay: Antifungal activity against Candida albicans MY2323 expressing single copy of YSH1 gene; procedure, shortened: as §1

| MIC [1] [µg/mL] | MIC [2] [µg/mL] | MIC [3] [µg/mL] | MIC [4] [µg/mL] | MIC [5] [µg/mL] | MIC [6] [µg/mL] | MIC [7] [µg/mL] | MIC [8] [µg/mL] | SMILES |
| --- | --- | --- | --- | --- | --- | --- | --- | --- |
| 2 (≈ 4.3 µM) | > 10 | > 10 | 0.16 (≈ 0.344 µM) | 0.08 (≈ 0.172 µM) | 2.5 (≈ 5.37 µM) | 0.03 (≈ 0.0645 µM) | 0.03 (≈ 0.0645 µM) | COC(=O)[C@]12Oc3cc4c(c(OC)c3C(=O)C1=C(O)CC[C@@H]2O)-c1cccc2c(=O)on(c12)C4 [PARNAFUNGIN A] |
| 0.016 (≈ 0.0334 µM) | 5 (≈ 10.4 µM) | 2.5 (≈ 5.21 µM) | 0.16 (≈ 0.334 µM) | 0.016 (≈ 0.0334 µM) | 0.6 (≈ 1.25 µM) | 0.004 (≈ 0.00834 µM) | 0.004 (≈ 0.00834 µM) | COC(=O)[C@]12Oc3cc4c(c(OC)c3C(=O)C1=C(O)[C@@H]1O[C@@H]1[C@@H]2O)-c1cccc2c(=O)on(c12)C4 [PARNAFUNGIN D] |
